Assay results gathered from unrelated publications.

| Compound | test | test system | setting | solubility |
| --- | --- | --- | --- | --- |
| Cc1cc(Nc2ccc(S(F)(F)(F)(F)F)cc2)n2nc(C(F)(F)F)nc2n1 | nephelometry | aqueous buffer | pH 6.5 | 30 to 60 µM |
| O=C(Nc1cc(F)c(F)c(F)c1)c1ccc(F)c(S(=O)(=O)NCc2cccc(B(O)O)c2)c1 |  | aqueous buffer | pH 7 | 329 µg/mL |
| CCOc1ccc2cc(-c3nn(CC(C)(C)CO)c(N)c3C(N)=O)cnc2c1 |  | PBS | pH 6.5, 25 °C | > 100 µM |
| Cc1c(F)cccc1Nc1nc(NCc2ccccc2)c2ccccc2n1 |  | aqueous buffer | pH 5 | 8.4 µg/mL |
| COc1cccc(OC)c1-c1nc(C(=O)N[C@@H](CC(C)C)C(=O)O)cn1-c1ccnc2cc(Cl)ccc12 |  | aqueous buffer | pH 5 | > 52 µg/mL |
| CSc1nc2nc(C)cc(Nc3ccc(C(F)(F)F)cc3)n2n1 | nephelometry | aqueous buffer | pH 6.5 | 19 to 38 µM |
| Cc1ccc(-n2sc(=O)n(Cc3ccc(F)cc3)c2=O)cc1 |  | aqueous buffer |  | ~200 µM |
| CCn1cc(CNC(=O)C2=C(C)NC(Nc3nc4ccc(F)c(N)c4o3)=NC2c2ccc(C)cc2Cl)cn1 (centres unmarked) |  | aqueous buffer | 6 h, pH 7.4 | < 1 µg/mL |
| CC(=O)N1CCN(c2ccc(OCC3COC(Cn4ccnc4)(c4ccc(Cl)cc4Cl)O3)cc2)CC1 (centres unmarked) |  | PBS | pH 7.4 | 55.6 µM |
| COCc1nc2nc(C)cc(Nc3ccc(S(F)(F)(F)(F)F)cc3)n2n1 | nephelometry | aqueous buffer | pH 6.5 | 63 to 130 µM |
| CC(C)C[C@H](NC(=O)[C@H](CCc1ccccc1)NC(=O)CN1CCOCC1)C(=O)N[C@@H](Cc1ccccc1)C(=O)N[C@@H](CC(C)C)C(=O)[C@@]1(C)CO1 |  | PBS | 24 h, pH 7.4 | 1.12 µg/mL |
| Clc1cccc(Nc2nc(NCc3cccc(Br)c3)c3ccccc3n2)c1 |  | aqueous buffer | pH 5 | 0.1 µg/mL |
| NCC1CCN(c2nccc3[nH]c(-c4cccc(OC(F)(F)F)c4)nc23)CC1 | shake flask | aqueous buffer | pH 6.5 | > 200 µM |
| O=C(CCCCCCC(=O)Nc1ccccc1)NO |  | simulated gastric fluid | 48 h, pH 2, 25 °C, acidic | 160 µg/mL |
| Cc1n(Cc2ccc3ccccc3n2)c2ccccc2[n+]1Cc1ccc2ccccc2n1.[Cl-] |  | water |  | > 500 µg/mL |
| FC(F)(F)c1ccc2c(c1)nc(N1CCNCC1)n2Cc1ccccc1 | shake flask | aqueous buffer | 20 h, pH 6.5, 25 °C | 200 µM |
| COc1cccc2c(NCc3ccccc3)nc(NCc3ccccc3)nc12 |  | aqueous buffer | pH 5 | 3.2 µg/mL |
| O=C(O)c1ccc(-c2ccc(-c3cc4ccc(O)cc4oc3=O)cc2)cc1 | shake flask | PBS | 36 h, pH 7.4 | 52.5 µM |
| COC(=O)c1ccc(N)cc1 |  | PBS | pH 7.4 | 1800 µg/mL |
| CN1CCN([C@H]2CC[C@@H](Nc3nccc4[nH]c(-c5cc(F)cc(F)c5)nc34)CC2)CC1 | shake flask | aqueous buffer | pH 6.5 | > 200 µM |
| Cc1cccc(C(=O)Nc2cccc(NC(=O)c3ccccc3)c2)c1 |  | aqueous buffer |  | < 0.03 µM |
| Cc1ccc(F)cc1Nc1nc(NCc2ccccc2)c2ccccc2n1 |  | aqueous buffer | pH 5 | 5.6 µg/mL |
| COc1cccc(OC)c1-c1nc(C(=O)N[C@@H](CC(C)C)C(=O)O)cn1-c1cccc2ccccc12 |  | aqueous buffer | pH 7.4 | > 145 µg/mL |
| Nc1cccc(S(=O)(=O)N2CCCN(S(=O)(=O)c3ccc4c(c3)OCCO4)CC2)c1 |  | aqueous buffer |  | 29 µg/mL |

| Compound | test | test system | setting | solubility |
| --- | --- | --- | --- | --- |
| CCc1nc2nc(C)cc(Nc3cccc(Cl)c3)n2n1 | nephelometry | aqueous buffer | pH 6.5 | 170 to 350 µM |
| Cc1c(N(C)C)c(=O)n(-c2ccccc2)n1C |  | PBS | pH 7.4 | 46300 µg/mL |
| CCOc1ccc2cc(-c3nn(C(C)(C)C)c(N)c3C(N)=O)ccc2n1 |  | PBS | pH 6.5, 25 °C | 83.5 µM |
| OCCOc1ccccc1 |  | PBS | 48 h, pH 7.4, 25 °C | 180000 µM |
| CC[C@H](C)[C@H](NC(=O)[C@H](Cc1ccccc1)NC(=O)[C@H](Cc1ccc(O)cc1)NC(=O)[C@@H]1CCCN1C(=O)[C@@H](N)Cc1ccc(O)cc1)C(=O)N1CCC[C@H]1C(=O)N[C@@H](CC(C)C)C(=O)NCC(=O)NCC(=O)NCC(=O)N[C@@H](CCC(=O)O)C(=O)N[C@H](C(=O)N[C@@H](CC(N)=O)C(=O)N[C@@H](CC(C)C)[C@@H](O)CC(=O)N[C@H](C(=O)N[C@@H](C)C(=O)N[C@@H](CCC(=O)O)C(=O)N1CCC[C@@H]1C(=O)N[C@@H](CCCCNC(=O)CCC(=O)O[C@H]1CC[C@@]2(C)C(=CC[C@H]3[C@@H]4CC[C@H]([C@H](C)CCCC(C)C)[C@@]4(C)CC[C@@H]32)C1)C(N)=O)C(C)C)C(C)C |  | aqueous buffer | pH 6.5 | < 1 µg/mL |
| c1ccc(CNc2nc(N3CCOc4ccccc43)nc3ccccc23)cc1 |  | aqueous buffer | pH 7.4 | 0.48 µg/mL |
| Clc1ccc2c(c1)nc(NCCN1CCOCC1)n2Cc1ccccc1 | shake flask | aqueous buffer | 20 h, pH 6.5, 25 °C | 53 µM |
| Cc1ccc(S(=O)(=O)NCc2ccc(C(=O)NCCN(Cc3ccccc3)C(C)C)cc2)cc1 |  | aqueous buffer | pH 5 | 0.47 µg/mL |
| Clc1ccc2c(c1)nc(NCc1ccccn1)n2Cc1ccccc1 | shake flask | aqueous buffer | 20 h, pH 6.5, 25 °C | 15 µM |
| CCOc1ccc2cc(-c3nn(C4CCCCCC4)c(N)c3C(N)=O)ccc2n1 |  | PBS | pH 6.5, 25 °C | 46.5 µM |
| NC1CCN(c2nccc3[nH]c(-c4ccc(F)c(F)c4)nc23)CC1 | shake flask | aqueous buffer | pH 6.5 | > 200 µM |
| Brc1ccc2c(c1)nc(N1CCNCC1)n2Cc1ccccc1 | shake flask | aqueous buffer | 20 h, pH 6.5, 25 °C | 105 µM |
| CCCOc1ccc2cc(-c3nn(C(C)(C)C)c(N)c3C(N)=O)cnc2c1 |  | PBS | pH 6.5, 25 °C | 12.7 µM |
| Brc1cccc2c(NCc3ccccc3)nc(NCc3ccccc3)nc12 |  | aqueous buffer | pH 7.4 | < 0.01 µg/mL |
| N=C(N)NCc1ccc(NC(=O)c2ccc(C(=O)Nc3ccc(C4=CCN(C(=N)N)CC4)cc3)cn2)cc1 | shake flask | aqueous buffer | pH 7.4 | 4.5 µg/mL |
| c1ccc(CNc2nc(N3CCNc4ccccc43)nc3ccccc23)cc1 |  | aqueous buffer | pH 6.2 | 18 µg/mL |
| CC(=O)N[C@@H](CC(N)=O)C(=O)N[C@@H](CCCNC(=N)N)C(=O)N[C@@H](CC(C)C)C(=O)N[C@H]1CSSC[C@@H](C(=O)N[C@H](C(N)=O)[C@@H](C)O)NC(=O)[C@H](CCCNC(=N)N)NC(=O)[C@H](Cc2c[nH]cn2)NC(=O)[C@H](C)NC(=O)CNC(=O)[C@H](Cc2c[nH]c3ccccc23)NC(=O)[C@H](CC(=O)O)NC(=O)[C@H](CCC(N)=O)NC(=O)[C@H](Cc2c[nH]c3ccccc23)NC(=O)[C@H](C(C)C)NC1=O |  | PBS | pH 7.4 | 1050 µg/mL |
| Brc1cccc(Nc2nc(NCc3ccccc3)c3ccccc3n2)c1 |  | aqueous buffer | pH 6.2 | 0.01 µg/mL |
| CNC(=O)c1ccc(N(Cc2ccc(C3CCCCC3)cn2)C(=O)[C@H]2CCN2S(=O)(=O)c2c(F)c(F)c(F)c(F)c2F)cc1O |  | simulated gastric fluid |  | 115 µg/mL |
| O=C(NCCN1CCCC1)c1cc(-c2ccc(CN3CCOCC3)cc2)nc2ccc(F)cc12 |  | simulated gastric fluid | 4 h, pH 2, 37 °C, acidic | > 6490 µM |
| CC(C)CC(=O)N1CCC[C@H](COc2cccc3c2C(N)=NS(=O)(=O)[N-]3)C1.[Na+] |  | water |  | 235000 µM |
| COc1cc(OC)cc(N(CCNC(C)C)c2ccc3ncc(-c4cnn(C)c4)nc3c2)c1 |  | aqueous buffer | pH 9.61 | 1 µg/mL |
| CN1CCN(C2=Nc3cc(Cl)ccc3Nc3ccccc32)CC1 |  | FaSSIF | 24 h, pH 7.4, 37 °C | 350 µg/mL |
